In ChEMBL document CHEMBL3286225, “Novel carboline derivatives as potent antifungal lead compounds: design, synthesis, and biological evaluation” (ACS Med Chem Lett, 2014):
Converted amounts (≈) assume the structure as drawn. The source made the active and inactive calls. The calls are words filed in the database; no cut-off is given here.

Experiments:
Candida albicans [1] = assay: Antifungal activity against fluconazole-sensitive Candida albicans SC5314 assessed as necrosis at 8 ug/ml after 8 hrs by TEM analysis; type: functional, organism-based
Method in brief: (§1)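 Transmission electron microscopy of C. albicans SC5314 cells exposed to 8 μg/mL for 8 h. Untreated cells and cells given fluconazole 8 μg/mL for 8 h served as controls. Cell wall layers, cytoplasmic density and vacuole shape were compared by eye.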

Candida tropicalis = assay: Antifungal activity against Candida tropicalis after 7 days by serial dilution method; type: functional; settings: 168 h
CYP2C19 [2] = target: T1, CYP2C19 (Homo sapiens, UniProt P33261); assay: Inhibition of CYP2C19 in human liver microsomes assessed as S-mephenytoin conversion to 4'-hydroxy mephenytoin at 25 uM preincubated for 10 mins followed by NADPH addition measured after 15 mins by LC-MS/MS analysis relative to control; type: ADME; settings: probe S-mephenytoin
Candida albicans [3] = assay: Antifungal activity against fluconazole-resistant Candida albicans 805 after 24 hrs by serial dilution method; type: functional; settings: Candida albicans, 805, 24 h
Nannizzia gypsea = assay: Antifungal activity against Microsporum gypseum Cmccfmza after 7 days by serial dilution method; type: functional; settings: 168 h
Candida albicans [4] = assay: Inhibition of biofilm formation of fluconazole-sensitive Candida albicans SC5314 at 4 ug/ml after 48 hrs by XTT assay relative to control; type: functional; settings: SC5314, 48 h
Method in brief: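 Biofilm formation by C. albicans SC5314 was tested with compound at 2–64 μg/mL. Untreated and fluconazole 64 μg/mL controls were included. Biofilm was quantified by XTT reduction and expressed as % of untreated control. Mean ± SD of three independent experiments; ANOVA and Student t test, p<0.05.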

Cryptococcus neoformans = assay: Antifungal activity against Cryptococcus neoformans 32609 after 72 hrs by serial dilution method; type: functional; settings: Cryptococcus neoformans, 32609, 72 h
Candida albicans [5] = assay: Antifungal activity against fluconazole-resistant Candida albicans 103 after 24 hrs by serial dilution method in presence of fluconazole; type: functional
Method in brief: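 Tested in combination with fluconazole against each fluconazole-resistant C. albicans strain. Interaction was scored by fractional inhibitory concentration index (FICI): synergy at FICI ≤ 0.5, indifference at 0.5 < FICI ≤ 4, antagonism at FICI > 4.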

CYP3A4 [6] = target: T2, CYP3A4 (Homo sapiens, UniProt P08684); assay: Inhibition of CYP3A4 in human liver microsomes assessed as midazolam conversion to 1'-hydroxy midazolam at 2.5 uM preincubated for 10 mins followed by NADPH addition measured after 15 mins by LC-MS/MS analysis relative to control; type: ADME; settings: probe midazolam
CYP3A4 [7] = target: T2, CYP3A4; assay: Inhibition of CYP3A4 in human liver microsomes assessed as testosterone conversion to 6-hydroxy testosterone at 2.5 uM preincubated for 10 mins followed by NADPH addition measured after 15 mins by LC-MS/MS analysis relative to control; type: ADME; settings: probe testosterone
Cytochrome P450 2C19 = Cytochrome P450 2C19 (Homo sapiens, UniProt P33261); assay: Inhibition of CYP2C19 in human liver microsomes assessed as S-mephenytoin conversion to 4'-hydroxy mephenytoin preincubated for 10 mins followed by NADPH addition measured after 15 mins by LC-MS/MS analysis; type: ADME
Candida albicans [8] = assay: Inhibition of hyphal growth of fluconazole-sensitive Candida albicans SC5314 assessed as appearance of unicellular budding yeast form at 4 to 8 ug/ml after 16 hrs by light microscopic analysis; type: functional, organism-based
Method in brief: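 C. albicans SC5314 was grown in RPMI 1640 at 37 °C for 16 h, without compound or with 2–8 μg/mL. A fluconazole 8 μg/mL control was included. Cell morphology (hyphae, pseudohyphae, budding yeast) was then scored by microscopy.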

Candida albicans [9] = assay: Fungicidal activity against fluconazole-sensitive Candida albicans SC5314 assessed as reduction in fungi density after 24 hrs; type: functional, organism-based
Method in brief: (§2)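 Time-kill: C. albicans (SC5314 or 103) inoculated at 10^5 CFU/mL, untreated or with drug (2–32 μg/mL; fluconazole 32 μg/mL reference); CFU/mL counted after 0, 12, 24 and 48 h.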

CYP2C19 [10] = target: T1, CYP2C19; assay: Inhibition of CYP2C19 in human liver microsomes assessed as S-mephenytoin conversion to 4'-hydroxy mephenytoin at 2.5 uM preincubated for 10 mins followed by NADPH addition measured after 15 mins by LC-MS/MS analysis relative to control; type: ADME; settings: probe S-mephenytoin
CYP3A4 [11] = target: T2, CYP3A4; assay: Inhibition of CYP3A4 in human liver microsomes assessed as testosterone conversion to 6-hydroxy testosterone at 25 uM preincubated for 10 mins followed by NADPH addition measured after 15 mins by LC-MS/MS analysis relative to control; type: ADME; settings: probe testosterone
Candida albicans [12] = assay: Antifungal activity against fluconazole-sensitive Candida albicans SC5314 assessed as change in lanosterol composition at 8 ug/ml after 24 hrs by GC-MS analysis (reference value: 1.5%); type: functional
Method in brief: (§3)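 C. albicans SC5314 exposed to 8 μg/mL for 24 h, sterols analysed by GC-MS with cholesterol internal standard; each sterol expressed as % of total sterol fraction versus no-drug control; average of three independent experiments.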

Candida albicans [13] = assay: Antifungal activity against fluconazole-sensitive Candida albicans SC5314 assessed as reduction in cytoplasmic density at 8 ug/ml after 8 hrs by TEM analysis; type: functional, organism-based; method in brief: as §1
Candida albicans [14] = assay: Antifungal activity against fluconazole-sensitive Candida albicans SC5314 assessed as abnormal vacuole shape at 8 ug/ml after 8 hrs by TEM analysis; type: functional, organism-based; method in brief: as §1
Candida albicans [15] = assay: Antifungal activity against fluconazole-sensitive Candida albicans SC5314 assessed as change in sterol composition at 8 ug/ml after 24 hrs by GC-MS analysis (reference value: 8.5%); type: functional; method in brief: as §3
Candida parapsilosis = assay: Antifungal activity against Candida parapsilosis ATCC 22019 after 24 hrs by serial dilution method; type: functional; settings: Lodderomyces parapsilosis, ATCC 22019, 24 h
WI-38 = assay: Cytotoxicity against human WI38 cells by MTT assay; type: cell-based
Trichophyton rubrum = assay: Antifungal activity against Trichophyton rubrum Cmccftla after 7 days by serial dilution method; type: functional; settings: 168 h
Candida albicans [16] = assay: Fungicidal activity against fluconazole-resistant Candida albicans 103 assessed as growth inhibition at 4 to 32 ug/ml after 12 to 48 hrs; type: functional, organism-based; method in brief: as §2
CYP3A4 [17] = target: T2, CYP3A4; assay: Inhibition of CYP3A4 in human liver microsomes assessed as midazolam conversion to 1'-hydroxy midazolam at 25 uM preincubated for 10 mins followed by NADPH addition measured after 15 mins by LC-MS/MS analysis relative to control; type: ADME; settings: probe midazolam
Candida albicans [18] = assay: Fungicidal activity against fluconazole-sensitive Candida albicans SC5314 after 12 to 48 hrs; type: functional, organism-based
Method in brief: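 Time-kill assay starting from 10^5 CFU/mL C. albicans SC5314. Test concentrations ranged from 2–32 μg/mL. Untreated and fluconazole 32 μg/mL controls were included. Viable counts (CFU/mL) were taken at 0, 12, 24 and 48 h of incubation.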

Pichia kudriavzevii = assay: Antifungal activity against Candida krusei 0710397 after 7 days by serial dilution method; type: functional; settings: Pichia kudriavzevii, 0710397, 168 h
CYP2C9 = CYP2C9 (Homo sapiens, UniProt P11712); assay: Inhibition of CYP2C9 in human liver microsomes assessed as tolbutamide conversion to 4-hydroxy tolbutamide at 2.5 uM preincubated for 10 mins followed by NADPH addition measured after 15 mins by LC-MS/MS analysis relative to control; type: ADME; settings: probe tolbutamide
Sequence of CYP2C9 (P11712 whole entry): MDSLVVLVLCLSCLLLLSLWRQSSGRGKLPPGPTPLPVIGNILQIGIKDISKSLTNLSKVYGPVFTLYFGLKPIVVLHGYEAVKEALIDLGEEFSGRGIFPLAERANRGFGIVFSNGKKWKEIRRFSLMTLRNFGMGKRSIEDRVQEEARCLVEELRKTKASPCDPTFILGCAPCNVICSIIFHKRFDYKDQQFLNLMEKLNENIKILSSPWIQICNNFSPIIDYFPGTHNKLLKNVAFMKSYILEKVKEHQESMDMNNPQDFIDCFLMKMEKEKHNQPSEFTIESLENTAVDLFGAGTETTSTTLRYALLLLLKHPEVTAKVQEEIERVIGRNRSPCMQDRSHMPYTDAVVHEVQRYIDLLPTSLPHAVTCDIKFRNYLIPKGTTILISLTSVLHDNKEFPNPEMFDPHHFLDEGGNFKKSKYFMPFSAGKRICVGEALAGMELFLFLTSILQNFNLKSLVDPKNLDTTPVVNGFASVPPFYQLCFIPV

T2 sequence (P08684 whole entry): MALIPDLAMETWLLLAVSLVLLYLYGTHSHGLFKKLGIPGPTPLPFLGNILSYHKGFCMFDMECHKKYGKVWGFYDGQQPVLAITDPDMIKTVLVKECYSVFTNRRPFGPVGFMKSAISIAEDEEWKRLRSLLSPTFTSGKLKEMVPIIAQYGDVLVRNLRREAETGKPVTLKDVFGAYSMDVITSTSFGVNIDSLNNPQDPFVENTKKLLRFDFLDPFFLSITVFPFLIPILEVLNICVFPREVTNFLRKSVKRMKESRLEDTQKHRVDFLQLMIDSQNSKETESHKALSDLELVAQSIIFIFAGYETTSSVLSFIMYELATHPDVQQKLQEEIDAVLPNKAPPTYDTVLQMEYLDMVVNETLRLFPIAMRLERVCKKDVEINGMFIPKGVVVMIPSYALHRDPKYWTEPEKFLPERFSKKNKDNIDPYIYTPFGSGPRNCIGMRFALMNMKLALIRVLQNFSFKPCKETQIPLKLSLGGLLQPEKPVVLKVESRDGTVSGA
T1 sequence (P33261 whole entry): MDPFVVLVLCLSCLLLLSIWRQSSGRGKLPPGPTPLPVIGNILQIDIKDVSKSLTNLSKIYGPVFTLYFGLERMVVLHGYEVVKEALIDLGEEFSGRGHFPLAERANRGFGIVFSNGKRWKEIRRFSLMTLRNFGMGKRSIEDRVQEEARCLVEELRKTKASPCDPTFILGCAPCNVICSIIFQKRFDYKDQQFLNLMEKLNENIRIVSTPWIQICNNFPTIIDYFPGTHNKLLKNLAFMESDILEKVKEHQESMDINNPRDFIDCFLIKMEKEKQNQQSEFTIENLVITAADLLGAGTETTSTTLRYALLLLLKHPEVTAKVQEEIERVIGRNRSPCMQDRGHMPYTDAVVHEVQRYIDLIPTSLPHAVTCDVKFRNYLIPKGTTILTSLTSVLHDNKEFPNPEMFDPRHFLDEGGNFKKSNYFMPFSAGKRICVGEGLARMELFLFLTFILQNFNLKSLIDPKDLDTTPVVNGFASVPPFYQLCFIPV
Sequence of Cytochrome P450 2C19 (P33261 whole entry): as above

Fc1ccc2c(c1)c1c(n2CCCOc2ccc(Cl)cc2)CCNC1 was tested, and the Activity (Candida albicans [1]) was “Active”, the MIC80 (Candida tropicalis) was 4 µg/mL (≈ 11.1 µM) and the inhibition at 0.25 h, 25 µM (CYP2C19 [2]) was 33%. For the same molecule, the MIC80 (Candida albicans [3]) was 4 µg/mL (≈ 11.1 µM), the MIC80 (Nannizzia gypsea) was 1 µg/mL (≈ 2.79 µM) and the inhibition at 4 µg/mL (Candida albicans [4]) was greater than 50%. The MIC80 (Cryptococcus neoformans) was 1 µg/mL (≈ 2.79 µM), the “fractional inhibitory concentration index (FICI)” value (Candida albicans [5]) was 0.252 and the inhibition at 0.25 h, 2.5 µM (CYP3A4 [6]) was -10%. The inhibition at 0.25 h, 2.5 µM (CYP3A4 [7]) was -10%, the IC50 (Cytochrome P450 2C19) was greater than 25 µM and the “growth inhibition (GI)” value (Candida albicans [8]) was “Active”. For the same molecule, the Activity (Candida albicans [9]) was “Active”, the inhibition at 0.25 h, 2.5 µM (CYP2C19 [10]) was 5% and the inhibition at 0.25 h, 25 µM (CYP3A4 [11]) was -35%. The Activity (Candida albicans [12]) was 12.2%, the Activity (Candida albicans [13]) was “Active” and the Activity (Candida albicans [14]) was “Active”. It also gave an Activity (Candida albicans [15]) of 31.5%, an MIC80 (Candida parapsilosis) of 4 µg/mL (≈ 11.1 µM) and an IC50 (WI-38) greater than 40 µg/mL. For the same molecule, the MIC80 (Trichophyton rubrum) was 2 µg/mL (≈ 5.57 µM), the “growth inhibition (GI)” value (Candida albicans [16]) was “Active” and the inhibition at 0.25 h, 25 µM (CYP3A4 [17]) was 50%. The Activity (Candida albicans [18]) was “Dose-dependent effect”, the MIC80 (Pichia kudriavzevii) was 4 µg/mL (≈ 11.1 µM) and the inhibition at 0.25 h, 2.5 µM (CYP2C9) was 8%.
